Values after ≈ are worked out from the molar mass of the structure shown.
Columns and labels:
[1] = Activity of Aminoglycoside […] 2a using ATP/GTP as second substrate by spectrophotometric assay
Summary of the method: (§1)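 Enzymes were expressed in E. coli BL21(DE3) and affinity-purified: gentamicin column for wild type and N196D/D268N, kanamycin column for R92H/D268N. Activity was read by continuous PK/LDH-coupled NADH assay in 100 mM HEPES pH 7.5, 10 mM MgCl2, 20 mM KCl, 2 mM PEP, 140 μM NADH, with 5 to 10 nM enzyme. ATP/GTP was varied with kanamycin A fixed at 10 μM. Values came from nonlinear Michaelis-Menten fits.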

[2] = Ratio of Kcat to Km for Aminoglycoside […] 2a N196D/D268N mutant using ATP/GTP as second substrate by spectrophotometric assay; summary of the method: as §1
[3] = Activity of Aminoglycoside […] 2a R92H/D268N mutant using ATP/GTP as second substrate by spectrophotometric assay; summary of the method: as §1
[4] = Ratio of Kcat to Km for Aminoglycoside […] 2a using ATP/GTP as second substrate by spectrophotometric assay; summary of the method: as §1
[5] = Ratio of Kcat to Km for Aminoglycoside […] 2a R92H/D268N mutant using ATP/GTP as second substrate by spectrophotometric assay; summary of the method: as §1
[6] = Activity of Aminoglycoside […] 2a N196D/D268N mutant using ATP/GTP as second substrate by spectrophotometric assay; summary of the method: as §1
[7] = system: Escherichia coli; test: Antibacterial activity against Escherichia coli JM83 harboring empty pHF022 vector by broth microdilution method; type: functional
Summary of the method: (§2)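 MICs by CLSI broth microdilution in Mueller-Hinton II broth; inoculum 5 × 10^5 CFU/ml; plates read after 20 h at 35°C. Host E. coli JM83 carrying pHF022 (empty or with cloned wild-type or mutant aph(2″)-IIa gene between NdeI and HindIII). Values are averages of at least three independent experiments.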

[8] = system: Escherichia coli; test: Antibacterial activity against Escherichia coli JM83 harboring pHF022 containing aminoglycoside 2''-2a D268N mutant by broth microdilution method; type: functional; summary of the method: as §2
[9] = system: Escherichia coli; test: Antibacterial activity against Escherichia coli JM83 harboring pHF022 containing aminoglycoside 2''-2a N196D mutant by broth microdilution method; type: functional; summary of the method: as §2
[10] = system: Escherichia coli; test: Antibacterial activity against Escherichia coli JM83 harboring pHF022 containing aminoglycoside 2''-2a phosphotransferase R92H/D268N mutant by broth microdilution method; type: functional; summary of the method: as §2
[11] = system: Escherichia coli; test: Antibacterial activity against Escherichia coli JM83 producing aminoglycoside 2''-2a phosphotransferase by broth microdilution method; type: functional; summary of the method: as §2
[12] = system: Escherichia coli; test: Antibacterial activity against Escherichia coli JM83 harboring pHF022 containing aminoglycoside 2''-2a phosphotransferase N196D/D268N mutant by broth microdilution method; type: functional; summary of the method: as §2
[13] = system: Escherichia coli; test: Antibacterial activity against Escherichia coli JM83 harboring pHF022 containing aminoglycoside 2''-2a phosphotransferase R92H mutant by broth microdilution method; type: functional; summary of the method: as §2

| Compound | Km [1] | kcat [1] | kcat/Km [2] | Km [3] | kcat [3] | kcat/Km [4] | kcat/Km [5] | Km [6] | kcat [6] | MIC [7] | MIC [8] | MIC [9] | MIC [10] | MIC [11] | MIC [12] | MIC [13] |
| --- | --- | --- | --- | --- | --- | --- | --- | --- | --- | --- | --- | --- | --- | --- | --- | --- |
| Nc1ncnc2c1ncn2[C@@H]1O[C@H](COP(=O)(O)OP(=O)(O)OP(=O)(O)O)[C@@H](O)[C@H]1O | 16.3 µM | 43.3 s⁻¹ | 2.2 ×10⁶ /M/s | 29.5 µM | 21.4 s⁻¹ | 2.7 ×10⁶ /M/s | 7.2 ×10⁵ /M/s | 5.6 µM | 12.1 s⁻¹ | – | – | – | – | – | – | – |
| Nc1nc(=O)c2ncn([C@@H]3O[C@H](COP(=O)(O)OP(=O)(O)OP(=O)(O)O)[C@@H](O)C3O)c2[nH]1 (single isomer, unassigned) | 70 µM | 9.4 s⁻¹ | 6.5 ×10⁵ /M/s | 28.2 µM | 8.9 s⁻¹ | 1.3 ×10⁵ /M/s | 3.2 ×10⁵ /M/s | 16.2 µM | 10.6 s⁻¹ | – | – | – | – | – | – | – |
| CN[C@@H]1[C@@H](O)[C@@H](O[C@@H]2[C@@H](O)[C@H](O[C@H]3O[C@H](C(C)O)[C@@H](O)[C@H](O)[C@H]3N)[C@@H](N)C[C@H]2N)OC[C@]1(C)O (single isomer, unassigned) [GENETICIN] | – | – | – | – | – | – | – | – | – | 2 µg/mL (≈ 4.03 µM) | 512 µg/mL (≈ 1030 µM) | 512 µg/mL (≈ 1030 µM) | 512 µg/mL (≈ 1030 µM) | 512 µg/mL (≈ 1030 µM) | 512 µg/mL (≈ 1030 µM) | 512 µg/mL (≈ 1030 µM) |
| NCC[C@H](O)C(=O)N[C@@H]1C[C@H](N)[C@@H](O[C@H]2O[C@H](CN)[C@@H](O)[C@H](O)[C@H]2O)[C@H](O)[C@H]1O[C@H]1O[C@H](CO)[C@@H](O)[C@H](N)[C@H]1O [AMIKACIN] | 62.9 µM | 8.3 s⁻¹ | 1 ×10⁶ /M/s | 23.7 µM | 22.3 s⁻¹ | 1.3 ×10⁵ /M/s | 9.4 ×10⁵ /M/s | 13.5 µM | 13.8 s⁻¹ | 2 µg/mL (≈ 3.42 µM) | 2 µg/mL (≈ 3.42 µM) | 2 µg/mL (≈ 3.42 µM) | 16 µg/mL (≈ 27.3 µM) | 2 µg/mL (≈ 3.42 µM) | 16 µg/mL (≈ 27.3 µM) | 2 µg/mL (≈ 3.42 µM) |
| NC[C@H]1O[C@H](O[C@H]2[C@H](O)[C@@H](O[C@H]3O[C@H](CO)[C@@H](O)[C@H](N)[C@H]3O)[C@H](N)C[C@@H]2N)[C@H](N)[C@@H](O)[C@@H]1O [BEKANAMYCIN] | – | – | – | – | – | – | – | – | – | 1 µg/mL (≈ 2.07 µM) | 64 µg/mL (≈ 132 µM) | 64 µg/mL (≈ 132 µM) | 64 µg/mL (≈ 132 µM) | 64 µg/mL (≈ 132 µM) | 64 µg/mL (≈ 132 µM) | 64 µg/mL (≈ 132 µM) |
| NC[C@@H]1CC[C@@H](N)[C@@H](O[C@H]2[C@H](O)[C@@H](O[C@H]3O[C@H](CO)[C@@H](O)[C@H](N)[C@H]3O)[C@H](N)C[C@@H]2N)O1 [DIBEKACIN] | 1.2 µM | 17.1 s⁻¹ | > 1.7 ×10⁷ /M/s | 1.2 µM | 27.5 s⁻¹ | 1.4 ×10⁷ /M/s | 2.3 ×10⁷ /M/s | < 1 µM | 16.9 s⁻¹ | 0.5 µg/mL (≈ 1.11 µM) | 32 µg/mL (≈ 70.9 µM) | 64 µg/mL (≈ 142 µM) | 64 µg/mL (≈ 142 µM) | 64 µg/mL (≈ 142 µM) | 64 µg/mL (≈ 142 µM) | 64 µg/mL (≈ 142 µM) |
| CN[C@@H]1[C@@H](O)[C@@H](O[C@@H]2[C@@H](O)[C@H](O[C@H]3O[C@H](CN)[C@@H](O)[C@H](O)[C@H]3O)[C@@H](N)C[C@H]2NC(=O)[C@@H](O)CN)OC[C@]1(C)O [ISEPAMICIN] | 13.5 µM | 5.7 s⁻¹ | 2 ×10⁶ /M/s | 1.2 µM | 2.8 s⁻¹ | 4.4 ×10⁵ /M/s | 2.3 ×10⁶ /M/s | 2 µM | 4.1 s⁻¹ | 2 µg/mL (≈ 3.51 µM) | 2 µg/mL (≈ 3.51 µM) | 2 µg/mL (≈ 3.51 µM) | 16 µg/mL (≈ 28.1 µM) | 2 µg/mL (≈ 3.51 µM) | 16 µg/mL (≈ 28.1 µM) | 4 µg/mL (≈ 7.02 µM) |
| NC[C@@H]1O[C@@H](O[C@H]2[C@H](O)[C@@H](O[C@H]3O[C@H](CO)[C@@H](O)[C@H](N)[C@H]3O)[C@H](N)C[C@@H]2N)[C@@H](O)[C@H](O)[C@H]1O [KANAMYCIN A] | 2.1 µM | 45.1 s⁻¹ | > 1.4 ×10⁷ /M/s | < 1 µM | 20.5 s⁻¹ | 2.2 ×10⁷ /M/s | > 2 ×10⁷ /M/s | < 1 µM | 13.8 s⁻¹ | 2 µg/mL (≈ 4.13 µM) | 256 µg/mL (≈ 528 µM) | 256 µg/mL (≈ 528 µM) | 256 µg/mL (≈ 528 µM) | 256 µg/mL (≈ 528 µM) | 256 µg/mL (≈ 528 µM) | 256 µg/mL (≈ 528 µM) |
| CCN[C@@H]1C[C@H](N)[C@@H](O[C@H]2OC(CN)=CC[C@H]2N)[C@H](O)[C@H]1O[C@H]1OC[C@](C)(O)[C@H](NC)[C@H]1O [NETILMICIN] | – | – | – | – | – | – | – | – | – | 0.25 µg/mL (≈ 0.526 µM) | 4 µg/mL (≈ 8.41 µM) | 8 µg/mL (≈ 16.8 µM) | 8 µg/mL (≈ 16.8 µM) | 8 µg/mL (≈ 16.8 µM) | 8 µg/mL (≈ 16.8 µM) | 16 µg/mL (≈ 33.6 µM) |
| CN[C@@H]1[C@@H](O)[C@@H](O[C@@H]2[C@@H](O)[C@H](O[C@H]3OC(CN)=CC[C@H]3N)[C@@H](N)C[C@H]2N)OC[C@]1(C)O [SISOMICIN] | – | – | – | – | – | – | – | – | – | 0.25 µg/mL (≈ 0.559 µM) | 4 µg/mL (≈ 8.94 µM) | 8 µg/mL (≈ 17.9 µM) | 8 µg/mL (≈ 17.9 µM) | 8 µg/mL (≈ 17.9 µM) | 4 µg/mL (≈ 8.94 µM) | 8 µg/mL (≈ 17.9 µM) |
| NC[C@H]1O[C@H](O[C@H]2[C@H](O)[C@@H](O[C@H]3O[C@H](CO)[C@@H](O)[C@H](N)[C@H]3O)[C@H](N)C[C@@H]2N)[C@H](N)C[C@@H]1O [TOBRAMYCIN] | 1.5 µM | 26.1 s⁻¹ | > 1.7 ×10⁷ /M/s | < 1 µM | 26.7 s⁻¹ | 1.7 ×10⁷ /M/s | > 2.7 ×10⁷ /M/s | < 1 µM | 16.6 s⁻¹ | 1 µg/mL (≈ 2.14 µM) | 32 µg/mL (≈ 68.4 µM) | 64 µg/mL (≈ 137 µM) | 64 µg/mL (≈ 137 µM) | 64 µg/mL (≈ 137 µM) | 64 µg/mL (≈ 137 µM) | 64 µg/mL (≈ 137 µM) |
| GENTAMICIN | – | – | – | – | – | – | – | – | – | 0.25 µg/mL | 16 µg/mL | 16 µg/mL | 16 µg/mL | 16 µg/mL | 16 µg/mL | 16 µg/mL |
